This is an account of results in PubChem BioAssay AID602222 (Southern Research Specialized Biocontainment Screening …, 2012).

In this experiment the target is M18 aspartyl aminopeptidase (Plasmodium falciparum 3D7). The experiment is described as follows: inhibition of malaria M18 aspartyl aminopeptidase – biochemical, QFRET, H-Glu-NHMec substrate, set 1, dose response (AID 602222). To be noted: recombinant PfM18AAP, H-Glu-NHMec fluorogenic substrate cleavage; for inhibition: at 100 µM (top of the series). In a few lines:
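Times: 90 min reaction at room temperature; Material: PFM18AAP, purified recombinant M18 aspartyl aminopeptidase of Plasmodium falciparum; Amount: enzyme 5 µg/mL final; Compound: 10 concentrations, 1:2 steps, top 100 µM; Benchmarks: full reaction and no-enzyme wells; Signal: NHMec release measured fluorometrically; Also added: H-Glu-NHMec substrate, 0.1 mM final; Repeats: triplicate.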

The source made the active and inactive calls.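 The calls were made as follows: active = inhibition of 30% or more at any tested concentration; inactive = the rest.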

Usually IC50 stands for the concentration that gives 50% inhibition.

As for `Oc1ccc(-c2csc(NC3CCCC3)n2)cc1O`, the IC50 is 13.1 µM. On to `CN1CCN(c2nc(-c3ccc(O)c(O)c3)cs2)CC1`, for which the concentration for half-maximal inhibition (IC50) was 9.37 µM. For `Oc1ccc(CCNc2ccnc3ccccc23)cc1O`, the IC50 is 7.33 µM. Turning to `CN1CCN(CCc2ccc(O)c(O)c2)CC1`, the half-inhibitory concentration (IC50) was 27.1 µM. The same measure, in the same setting: under `Oc1ccc(CCNc2c3ccccc3nc3ccccc23)cc1O` stands 4.3 µM; under `CCc1ccc(NC(=O)Cc2nc(-c3ccc(O)c(O)c3)cs2)cc1`, 16.6 µM. For `COc1ccc(CCCN2CCN(C)CC2)cc1OC`, the inhibition entry was “inactive”. For `COc1ccc(CCNC(c2ccccc2)c2ccccc2)cc1OC`, the inhibition result is “inactive”.

Consider `CN1CCN(CCCc2ccc(O)c(O)c2)CC1`, for which the concentration for half-maximal inhibition (IC50) is 13.3 µM. Turning to `Oc1ccc(-c2csc(Nc3ncccn3)n2)cc1O`, the concentration for half-maximal inhibition (IC50) is 6.43 µM.
